FGF22 binding = binders of recombinant human FGF22 by thermal shift; activity (Tm shift, normalised), % at 9.99 µM; Q9HCT0; AID 651658; hit rate 1.5% among 340,000; SYPRO orange fluorescence; percent of sucrose octasulfate shift, DMSO zero;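 active = mean Tm shift, scaled 0 neutral to 100 positive control, at about 1.3% or above, every replicate too, limit read from the data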
Target sequence (Q9HCT0 whole entry, looked up): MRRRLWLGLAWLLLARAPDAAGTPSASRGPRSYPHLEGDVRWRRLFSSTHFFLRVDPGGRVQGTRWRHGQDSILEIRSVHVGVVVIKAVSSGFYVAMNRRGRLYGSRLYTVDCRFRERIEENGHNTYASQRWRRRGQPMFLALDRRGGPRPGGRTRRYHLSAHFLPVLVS
SIRT5 block = inhibitors of human sirtuin-5 desuccinylase; Q9NXA8; inhibition, % at 15 µM; hit rate 1.1% among 330,000; Purified SirT5, succinyl-peptide AMC, trypsin-coupled fluorescence; in the data active = inhibition above about 15%
Target sequence (Q9NXA8 whole entry, looked up): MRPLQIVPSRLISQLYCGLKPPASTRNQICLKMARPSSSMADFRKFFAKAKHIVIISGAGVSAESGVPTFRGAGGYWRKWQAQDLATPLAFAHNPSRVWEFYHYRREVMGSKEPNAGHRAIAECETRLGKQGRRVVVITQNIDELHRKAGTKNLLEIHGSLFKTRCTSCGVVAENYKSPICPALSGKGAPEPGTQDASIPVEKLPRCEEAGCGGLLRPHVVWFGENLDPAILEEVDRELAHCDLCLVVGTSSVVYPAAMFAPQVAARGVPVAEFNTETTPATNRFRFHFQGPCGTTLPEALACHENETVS
DENV2 CPE rescue = inhibitors of DENV2 cytopathic effect; DENV2-infected cells, cytopathic effect rescue, plate reader; CPE inhibition, % at 9.99 µM; hit rate 1.7% among 350,000; AID 651640; in the data active = CPE inhibition above about 20%, passing the limit was not always enough; tested in BHK-21 cells;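 also: 0% = median of neutral control wells and 100% = median of positive control wells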
FN deposition inh = fibronectin deposition inhibition; AH1F fibroblasts, Alexa488-fibronectin deposition fluorescence, overnight; inhibition, % at 12.6 µM; hit rate 0.086% among 350,000; AID 743247;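 active = mean inhibition across replicates of 30% or more, regardless of how many single replicates reach that level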;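 also: positive control wells lacked labelled fibronectin entirely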
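Test system: AH1F fibroblast monolayer depositing Alexa488-labelled fibronectin into matrix. Input: 10000 cells per well. Technique: fluorescence, ex 485 nm, em 525 nm. Buffer or medium: DMEM plus 2% serum, read in PBS. Timing: 1 h cell adhesion before compound, then overnight fibronectin incubation. Compound: single dose, pinned. Read-out basis: inhibition from reduced deposited-fibronectin fluorescence.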
ARNT-TACC3 inh = disrupts binding between human ARNT and TACC3; Q9Y6A5; AlphaScreen His-ARNT PAS-B/GST-TACC3 binding, luminescence; TACC3 fragment carries E629A point mutation; inhibition, % at 9.99 µM; hit rate 0.66% among 390,000; AID 623870;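 active = mean inhibition of replicates at least 50% and at least half of replicates each reaching 50%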;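 also: 0% = complete ARNT plus TACC3 wells and 100% = ARNT alone without TACC3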
Xi reactivation = reactivates the inactive X chromosome in mouse fibroblasts | XiGFP mouse fibroblasts, % GFP-positive cells imaging, 3 d; cells co-treated with 5-aza-dC sensitizer; scaled so ellipticine positive control = 100% | activation, % at 7.58 µM | hit rate 0.055% among 360,000 | AID 743238;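 active = mean normalized replicate activation at least 10% and every replicate at or above 10%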;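 also: 0% = median of on-plate neutral control wells and 100% = ellipticine 6 µM median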
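System: 68-5-11 XiGFP fibroblast line; Timing: 3 days compound exposure; Compound dosing: one concentration, pinned; Benchmarks: positive control ellipticine, 6 µM final; Buffer or medium: DMEM containing 5-aza-dC.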
Starred values were filed as active, the others as inactive; ? = inconclusive; · = no result given. Compounds with a hit are over-represented: about 3.8% of the library has one in this group of screens.

SMILES | FGF22 binding | SIRT5 block | DENV2 CPE rescue | FN deposition inh | ARNT-TACC3 inh | Xi reactivation
COc1cc(/C=C/C(=O)O)cc(S(=O)(=O)NCCO)c1OC | · | · | · | -2.0 | -7.1 | -0.1
O=C(Nc1nc(-c2ccc(-c3ccccc3)cc2)cs1)C1=COCCO1 | · | · | · | -3.7 | 1.1 | 0.0
C[C@H]1CN([C@@H](C)CO)C(=O)Cc2cc(NS(=O)(=O)c3ccc(Cl)cc3)ccc2O[C@@H]1CN(C)Cc1ccc(Oc2ccccc2)cc1 | 0.3 | 17.4* | 0.4 | 15.9 | 5.2 | 0.6
CCN(CC)S(=O)(=O)c1ccc(Cl)c(C(=O)N2CCc3ccccc32)c1 | · | · | · | · | 0.3 | ·
Cc1ccc(-c2nc(NCCCO)c3ccccc3n2)cc1 | 0.2 | -13.6 | 31.3* | 1.7 | -3.2 | -0.2
CC1=C(C(=O)N(C(C)C)C(C)C)CC(CC(=O)NC2CCCCC2)C(=O)N1CCCN1CCCC1=O (configuration not stated) | -0.5 | 32.9* | 3.1 | · | · | 0.0
COC/C=C/C1=CC2=CC(=O)C(C)(OC(=O)c3cnc4ccccc4n3)C(=O)C2=CN1C(CO)CO (configuration not stated) | -0.3 | · | 31.0* | -20.0 | 8.4 | 0.0
C=C(C)Cn1c(N2CCN(c3ccc(OC)cc3)CC2)nc2c1c(=O)n(C)c(=O)n2C | 40.7 | 29.3* | -0.9 | 2.5 | 4.7 | 0.0
C[C@H](CO)N1C[C@H](C)[C@@H](CN(C)Cc2ccncc2)Oc2ccc(NC(=O)CCN3CCOCC3)cc2CC1=O | 0.3 | 0.1 | -2.2 | · | 1.5 | -0.9
Cc1ccc(S(=O)(=O)Nc2ccc3c(c2)C(=O)N([C@H](C)CO)C[C@H](C)[C@H](CN(C)S(=O)(=O)c2ccc(Cl)cc2)O3)cc1 | -0.5 | 8.3 | -6.7 | · | · | 0.1
C[C@@H]1CN([C@H](C)CO)C(=O)c2cc(NC(=O)Nc3ccc(F)cc3)ccc2O[C@@H](C)CCCCO[C@@H]1CN(C)S(=O)(=O)c1cccs1 | -0.3 | 6.5 | 20.8* | · | 10.6 | -1.1
COc1ccccc1NC(=O)N[C@H]1CC[C@@H](CCNS(=O)(=O)c2ccc(F)cc2)O[C@H]1CO | 0.0 | 0.6 | 2.2 | · | -2.2 | 0.3
COc1ccc(NS(=O)(=O)c2cccc(C(=O)N/N=C/c3c(F)c(F)c(F)c(F)c3F)c2)cc1 | -0.3 | -6.8 | -5.5 | 3.0 | -4.7 | -0.4
C/C=C/c1ccc([C@H]2[C@H](CO)N[C@H]2CN(C(=O)C2CCC2)C(C)C)cc1 | -0.2 | -0.3 | 22.6* | 2.2 | -0.2 | 0.5
O=C(NCCCN1CCOCC1)[C@H]1N[C@H]2c3ccc(C4=CCCC4)c(=O)n3C[C@H]2[C@@H]1CO | 0.1 | -4.7 | -8.3 | · | -0.5 | 0.3
CO[C@@H]1CN(C)C(=O)c2ccc(NC(=O)Nc3cccc(Cl)c3)cc2OC[C@H](C)N(C(=O)Nc2c(C)noc2C)C[C@H]1C | -0.3 | 3.8 | 30.6* | -6.1 | · | ?
O=C1c2ccccc2NC2(CCCC2)N1NS(=O)(=O)c1ccccc1 | 0.2 | -5.5 | 3.5 | 3.1 | · | 0.0
O=C(NCc1nc2ccccc2[nH]1)C1=C[C@@H](c2ccc(C(F)(F)F)cc2)C[C@@H](OCCCCO)O1 | 0.2 | 1.7 | -10.4 | -4.4 | 1.5 | -0.3
Cn1nnnc1SCC(=O)Nc1cc(S(=O)(=O)N2CCCC2)ccc1Cl | 0.0 | 1.2 | 4.9 | · | 3.2 | 0.0
CCOc1ccc(N(CC(=O)NC2CCCC(C)C2C)S(=O)(=O)c2c(C)noc2C)cc1 (configuration not stated) | -0.1 | · | 26.1* | 1.6 | 0.7 | 0.0
COc1ccc(S(=O)(=O)Nc2cccc3c2O[C@@H](CN(C)S(C)(=O)=O)[C@@H](C)CN([C@@H](C)CO)C3=O)cc1 | 0.1 | 2.2 | 120.1* | · | -5.5 | 0.0
Cc1cc(NS(=O)(=O)c2ccc(NC(=O)c3cnc4scc(C)n4c3=O)cc2)nc(C)n1 | -0.3 | 1.0 | -2.8 | 4.7 | 5.5 | 1.2
COc1ccnc(CSC(N)=Nc2ccc(F)cc2)c1 | · | · | · | 0.5 | 81.8* | ·
C[C@@H]1CN([C@H](C)CO)S(=O)(=O)c2ccc(/C=C/c3ccccc3)cc2O[C@@H]1CN(C)C(=O)NC1CCCCC1 | -0.2 | -9.5 | -3.5 | · | 4.5 | 0.6
COC(=O)c1ccc(C(=O)Nc2nnc(-c3cccnc3)o2)cc1 | -0.1 | 2.9 | 12.2 | 2.9 | · | 0.0

From PubChem
